In ChEMBL document CHEMBL3425411, “Synthesis of β-Carboline-Based N-Heterocyclic Carbenes and Their Antiproliferative and Antimetastatic Activities against Human Breast Cancer Cells” (J Med Chem, 2015):
The source made the active and inactive calls. The calls are words filed in the database; no cut-off is given here.

How the values were obtained:
MDA-MB-231 [1] = test: Induction of apoptosis in human MDA-MB-231 cells assessed as late apoptotic cells at 5 uM after 24 hrs by annexin V-propidium iodide/Alexa Fluor 488 staining-based flow cytometric analysis (reference value: 2.08 to 3.78%); format: functional
How it was run: (§1)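 MDA-MB-231 cells, about 2 × 10⁵ per well, seeded in triplicate and treated for 24 h in RPMI-1640 with 10% FBS. Stained with Alexa Fluor 488 annexin V and propidium iodide, then read by flow cytometry. AV+/PI+ events were counted as late apoptotic and reported as percentage of cells relative to control. Three independent experiments, mean ± SEM.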

MDA-MB-231 [2] = test: Induction of apoptosis in human MDA-MB-231 cells assessed as depolarization of mitochondrial membrane potential after 24 hrs by JC-1 staining-based flow cytometric analysis; format: functional, cell-based
How it was run: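 Cells were seeded in 60 mm dishes, grown 24 h, then treated with compound for 24 h. Cells were stained with JC-1 and analysed by flow cytometry. Depolarization was read as green-only cells and as a fall in red/green fluorescence ratio, normalized to control. Three independent experiments, mean ± SEM.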

MDA-MB-231 [3] = test: Induction of apoptosis in human MDA-MB-231 cells after 24 hrs by annexin V-propidium iodide/Alexa Fluor 488 staining-based flow cytometric analysis; format: functional, cell-based
MDA-MB-231 [4] = test: Antimigratory activity against human MDA-MB-231 cells at >= 2.5 uM after 48 hrs by transwell assay
4T1 = test: Antitumor activity against mouse 4T1 cells allografted in Balb/c mouse assessed as tumor growth inhibition at 10 mg/kg, po administered every alternative day for 5 weeks measured twice a week during compound dosing relative to control; format: functional
How it was run: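 4T1 cells (7 × 10⁵) were injected into the second right mammary fat pad of 8-week-old female Balb/c mice, with a booster of about 5 × 10⁵ cells 4 days later. One week after the booster, dosing began at 10 mg/kg by oral gavage on alternate days for 5 weeks (n = 6). Controls received vehicle. Tumor size and body weight were measured twice weekly.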

MDA-MB-231 [5] = test: Cell cycle arrest in human MDA-MB-231 cells assessed as accumulation at S phase at 5 uM after 24 hrs by propidium iodide staining-based flow cytometric analysis (reference value: 32.5 to 34.7%); format: functional
MDA-MB-231 [6] = test: Induction of apoptosis in human MDA-MB-231 cells assessed as early apoptotic cells at 2.5 uM after 24 hrs by annexin V-propidium iodide/Alexa Fluor 488 staining-based flow cytometric analysis (reference value: 4.05 to 4.68%); format: functional
MDA-MB-231 [7] = test: Cell cycle arrest in human MDA-MB-231 cells assessed as accumulation at G2/M phase after 24 hrs by propidium iodide staining-based flow cytometric analysis; format: functional
MDA-MB-231 [8] = test: Cell cycle arrest in human MDA-MB-231 cells assessed as accumulation at G0/G1 phase at 2.5 uM after 24 hrs by propidium iodide staining-based flow cytometric analysis (reference value: 44.3 to 47.1%); format: functional
MDA-MB-231 [9] = test: Cell cycle arrest in human MDA-MB-231 cells assessed as accumulation at S phase at 2.5 uM after 24 hrs by propidium iodide staining-based flow cytometric analysis (reference value: 32.5 to 34.7%); format: functional
MDA-MB-231 [10] = test: Induction of apoptosis in human MDA-MB-231 cells assessed as early apoptotic cells at 5 uM after 24 hrs by annexin V-propidium iodide/Alexa Fluor 488 staining-based flow cytometric analysis (reference value: 4.05 to 4.68%); format: functional
MDA-MB-231 [11] = test: Cell cycle arrest in human MDA-MB-231 cells assessed as accumulation at S phase at 7.5 uM after 24 hrs by propidium iodide staining-based flow cytometric analysis (reference value: 32.5 to 34.7%); format: functional
MDA-MB-468 = test: Cytotoxicity against human MDA-MB-468 cells assessed as growth inhibition after 24 to 72 hrs by MTT assay; format: functional, cell-based
How it was run: (§2)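 About 5000 cells/well were grown 24 h in RPMI-1640 with 10% FBS, then given fresh medium with compound at various concentrations (from 10 mM DMSO stocks) for 24, 48 and 72 h. MTT (5 mg/mL stock) was added for 2 h and formazan dissolved in DMSO. Absorbance was read at 595 nm and expressed as percent proliferation versus DMSO control.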

MDA-MB-231 [12] = test: Cell cycle arrest in human MDA-MB-231 cells assessed as accumulation at G2/M phase at 5 uM after 24 hrs by propidium iodide staining-based flow cytometric analysis (reference value: 18.2 to 23.1%); format: functional
MDA-MB-231 [13] = test: Induction of apoptosis in human MDA-MB-231 cells assessed as early apoptotic cells at 10 uM after 24 hrs by annexin V-propidium iodide/Alexa Fluor 488 staining-based flow cytometric analysis (reference value: 4.05 to 4.68%); format: functional
MDA-MB-231 [14] = test: Cell cycle arrest in human MDA-MB-231 cells assessed as accumulation at G0/G1 phase at 5 uM after 24 hrs by propidium iodide staining-based flow cytometric analysis (reference value: 44.3 to 47.1%); format: functional
MDA-MB-231 [15] = test: Cell cycle arrest in human MDA-MB-231 cells assessed as accumulation at G2/M phase at 2.5 uM after 24 hrs by propidium iodide staining-based flow cytometric analysis (reference value: 18.2 to 23.1%); format: functional
[16] = Cytotoxicity against human H1299 cells assessed as growth inhibition after 24 to 72 hrs by MTT assay; format: functional, cell-based; conditions: NCI-H1299; how it was run: as §2
MDA-MB-231 [17] = test: Cell cycle arrest in human MDA-MB-231 cells assessed as accumulation at G0/G1 phase at 7.5 uM after 24 hrs by propidium iodide staining-based flow cytometric analysis (reference value: 44.3 to 47.1%); format: functional
MDA-MB-231 [18] = test: Cytotoxicity against human MDA-MB-231 cells assessed as growth inhibition after 24 to 72 hrs by MTT assay; format: functional, cell-based; how it was run: as §2
MDA-MB-231 [19] = test: Induction of apoptosis in human MDA-MB-231 cells assessed as early apoptotic cells at 7.5 uM after 24 hrs by annexin V-propidium iodide/Alexa Fluor 488 staining-based flow cytometric analysis (reference value: 4.05 to 4.68%); format: functional
MDA-MB-231 [20] = test: Induction of apoptosis in human MDA-MB-231 cells assessed as late apoptotic cells at 2.5 uM after 24 hrs by annexin V-propidium iodide/Alexa Fluor 488 staining-based flow cytometric analysis (reference value: 2.08 to 3.78%); format: functional; how it was run: as §1
Mus musculus = test: Toxicity in Balb/c mouse allografted with mouse 4T1 cells assessed as reduction in body weight at 10 mg/kg, po administered every alternative day for 5 weeks measured twice a week during compound dosing; format: organism-based; design: dose 10 mg/kg, route oral; conditions: in vivo, 840 h
How it was run: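 Female Balb/c mice, 8 weeks old, given 7 × 10⁵ 4T1 cells into the second right mammary fat pad, plus a booster of about 5 × 10⁵ cells after 4 days. One week later, 10 mg/kg by oral gavage on alternate days for 5 weeks, n = 6. Vehicle-dosed controls. Body weight and tumour size measured twice weekly.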

MDA-MB-231 [21] = test: Cell cycle arrest in human MDA-MB-231 cells assessed as accumulation at G2/M phase at 7.5 uM after 24 hrs by propidium iodide staining-based flow cytometric analysis (reference value: 18.2 to 23.1%); format: functional
MDA-MB-231 [22] = test: Induction of apoptosis in human MDA-MB-231 cells assessed as late apoptotic cells at 7.5 uM after 24 hrs by annexin V-propidium iodide/Alexa Fluor 488 staining-based flow cytometric analysis (reference value: 2.08 to 3.78%); format: functional; how it was run: as §1

Compound | Activity (MDA-MB-231 [1]) [%] | Activity (MDA-MB-231 [2]) | Activity (MDA-MB-231 [3]) | Activity (MDA-MB-231 [4]) | Activity (MDA-MB-231 [5]) [%] | Activity (MDA-MB-231 [6]) [%] | Activity (MDA-MB-231 [7]) | Activity (MDA-MB-231 [8]) [%] | Activity (MDA-MB-231 [9]) [%] | Activity (MDA-MB-231 [10]) [%] | Activity (MDA-MB-231 [11]) [%] | IC50 (MDA-MB-468) [µM] | Activity (MDA-MB-231 [12]) [%] | Activity (MDA-MB-231 [13]) [%] | Activity (MDA-MB-231 [14]) [%] | Activity (MDA-MB-231 [15]) [%] | IC50 [16] [µM] | Activity (MDA-MB-231 [17]) [%] | IC50 (MDA-MB-231 [18]) [µM] | Activity (MDA-MB-231 [19]) [%] | other results
COC(=O)c1cc2c3ccccc3[nH]c2c2cn(-c3ccc(C)cc3Br)c[n+]12.[Cl-] | 4.06 | Dose-dependent effect | Dose-dependent effect | Active | 17.9 | 5.42 | Dose-dependent effect | 56.8 | 19.5 | 6.93 | 24.4 | 5.78 | 34.7 | 55.63 | 47.3 | 23.6 | 7.8 | 43 | 7.28 | 24.22 | TGI (4T1): inactive; Activity (MDA-MB-231 [20]): 3.49%; Activity (Mus musculus): Non-toxic; Activity (MDA-MB-231 [21]): 32.5%; Activity (MDA-MB-231 [22]): 16.58%
COC(=O)c1cc2c3ccccc3[nH]c2c2cn(-c3ccc(C(F)(F)F)cc3)c[n+]12.[Cl-] | 2.31 | Dose-dependent effect | Dose-dependent effect | Active | 19 | 4.4 | Dose-dependent effect | 50.4 | 26.7 | 5.23 | 27.6 | 11.1 | 35.5 | 14.3 | 45.3 | 22.8 | 4.48 | 34.1 | 7.98 | 9.28 | inhibition in vivo at 10 mg/kg (4T1; 4T1, 840 h, read-out: TGI): 20%; Activity (MDA-MB-231 [20]): 2.87%; Activity (Mus musculus): Non-toxic; Activity (MDA-MB-231 [21]): 38.2%; Activity (MDA-MB-231 [22]): 9.02%
COC(=O)c1cc2c3ccccc3[nH]c2c2cn(-c3ccc(F)cc3Cl)c[n+]12.[Cl-] | 3.26 | Dose-dependent effect | Dose-dependent effect | Active | 21.8 | 2.21 | Dose-dependent effect | 46.7 | 29.8 | 4.72 | 28.22 | 5.94 | 33.9 | 14.4 | 46.6 | 23.4 | 5.13 | 31.1 | 4.49 | 12.14 | TGI (4T1): inactive; Activity (MDA-MB-231 [20]): 1.16%; Activity (Mus musculus): Non-toxic; Activity (MDA-MB-231 [21]): 40.6%; Activity (MDA-MB-231 [22]): 7.04%
